Measurements reported in ChEMBL document CHEMBL5712918, “Targeting methyltransferase PRMT5 retards the carcinogenesis and metastasis of HNSCC via epigenetically inhibiting Twist1 transcription” (Neoplasia, 2020).
The source made the active and inactive calls.

How the values were obtained:
[1] = Toxicity in BALB/c nude mouse xenografted with human tongue squamous carcinoma cells assessed as effect on kidney morphology at 30 mg/kg; format: organism-based; details: in vivo
[2] = Toxicity in BALB/c nude mouse xenografted with human tongue squamous carcinoma cells assessed as effect on liver morphology at 30 mg/kg; format: organism-based; details: in vivo
[3] = Toxicity in BALB/c nude mouse xenografted with human HSC6 cells assessed as effect on liver morphology at 15 to 30 mg/kg; format: organism-based; details: in vivo, dose 15-30 mg/kg
Method in brief: (§1)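 Subcutaneous xenograft in 4-week-old BALB/c nude mice given 6 × 10^7 HSC6 cells into the back. Groups were control, 15 mg/kg and 30 mg/kg. Body weight was monitored and major organs were examined for toxicity.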

[4] = Toxicity in BALB/c nude mouse xenografted with human HSC6 cells assessed as effect on body weight at 15 to 30 mg/kg; format: organism-based; details: in vivo, dose 15-30 mg/kg; method in brief: as §1
HSC-6 [5] = assay: Antitumor activity against human HSC-6 cells xenografted in BALB/c nude mouse model of orthotopic tumor assessed as as reduction in distant metastasis in lung at 30 mg/kg by H and E analysis; format: functional, organism-based
SCC-25 [6] = assay: Antiproliferative activity against human SCC-25 cells assessed as reduction in colony formation at 0.5 to 5 uM after 10 to 14 days […]; format: functional, cell-based; details: dose 0.5-5 µM, time 10-14 day
Method in brief: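 Colony formation: cells dispersed to single cells and seeded at 500 cells/well in 6-well plates. Grown 10–14 days until macroscopic clones appeared, then formaldehyde-fixed and crystal violet-stained. Clone formation rate from clones counted by eye.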

SCC-25 [7] = assay: Antiproliferative activity against human SCC-25 cells assessed as reduction in cell vaibility at 1 to 10 uM by CCK-8 assay; format: functional, cell-based; details: dose 1-10 µM
Method in brief: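 Proliferation of HSC6 and SCC25 cells read by CCK-8 conversion. Mean ± SD of three independent experiments, Student's t test.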

SCC-25 [8] = assay: Antimigratory activity against human SCC-25 cells assessed as reduction in cell invasion after 48 hrs incubated for 48 hrs by transwell assay; format: functional, cell-based
Rattus norvegicus [9] = assay: Antitumor activity against 4-Nitroquinoline-1-Oxide induced cancer Sprague-Dawley rat carcinogenic model assessed as reduction in lesion area of tongue tissue at 30 mg/kg, iv administered on week 12 and measured on week 22; format: functional, organism-based; details: time 10.0 weeks
HSC-6 [10] = assay: Antitumor activity against human HSC-6 cells xenografted in BALB/c nude mouse model of orthotopic tumor assessed as reduction in tumor volume in tongue at 30 mg/kg by H and E staining based assay; format: functional, organism-based
Method in brief: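 Orthotopic tongue xenograft: 5 × 10^5 HSC6 cells submucosally in 4-week-old BALB/c nude mice, control or 30 mg/kg (n = 12 each). Tumour volume quantified on HE-stained longitudinal tongue sections. Student's t test.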

HSC-6 [11] = assay: Antitumor activity against human HSC-6 cells xenografted in BALB/c nude mouse assessed as reduction in Ki67-positive tumor cell at 15 to 30 mg/kg by immunohistochemistry analysis; format: functional, organism-based; details: dose 15-30 mg/kg
Method in brief: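 HSC6 subcutaneous xenograft: 6 × 10^7 cells into the back of 4-week-old BALB/c nude mice, dosed at 15 or 30 mg/kg. IHC with Ki67 1:400 or Twist1 1:250. Percent positive cells from 5 random fields per sample. Student's t test; Twist1 groups n = 6/6.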

[12] = Toxicity in BALB/c nude mouse xenografted with human squamous carcinoma cells assessed as effect on body weight at 30 mg/kg; format: organism-based; details: in vivo
[13] = biological target: Protein arginine N-methyltransferase 5 (Homo sapiens) (UniProt O14744); assay: Inhibition of PRMT5 in human SCC-25 cells assessed as reduction in Twist1 mRNA expression at 10 uM incubated for 4 days by RT-qPCR analysis; format: cell-based; details: time 4.0 day
Method in brief: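 HSC6 or SCC25 cells exposed to 10 μM for 4 days. Twist1 mRNA measured by quantitative RT-PCR. Mean ± SD of three independent experiments, Student's t test.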

[14] = biological target: Protein arginine N-methyltransferase 5 (Homo sapiens) (UniProt O14744); assay: Inhibition of PRMT5 in human HSC-6 cells assessed as increase in E-cadherin protein expression level at 10 uM incubated for 4 days by western blot analysis; format: cell-based; details: time 4.0 day
Method in brief: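 HSC6 or SCC25 cells treated with 10 μM for 4 days. E-cadherin, N-cadherin and Twist1 proteins detected by immunoblot.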

Rattus norvegicus [15] = assay: Antitumor activity against 4-Nitroquinoline-1-Oxide induced cancer Sprague-Dawley rat carcinogenic model assessed as reduction in number of Twist1 positive cells at 30 mg/kg, iv administered on week 12 and measured on week 22 by IHC assay; format: functional, organism-based; details: time 10.0 weeks
Method in brief: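 4NQO-induced SD rat tongue lesions (0.002% 4NQO in drinking water for 12 weeks; tail-vein 30 mg/kg from week 12; killed at week 22). IHC with Twist1 antibody 1:250. Percentage of positive cells from 5 random fields per sample. Groups n = 11/6, mean ± SD, Student's t test.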

[16] = biological target: Protein arginine N-methyltransferase 5 (Homo sapiens) (UniProt O14744); assay: Inhibition of PRMT5 in human HSC-6 cells over expressing Twist1 assessed as decrease in E-cadherin protein level at 10 uM incubated for 4 days by immunoblot analysis; format: cell-based; details: time 4.0 day
Method in brief: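 HSC6 cells stably overexpressing Flag-Twist1, with or without 10 μM for 4 days. Twist1, N-cadherin and E-cadherin proteins detected by immunoblot.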

[17] = biological target: Protein arginine N-methyltransferase 5 (Homo sapiens) (UniProt O14744); assay: Inhibition of PRMT5 in human SCC-25 cells over expressing Twist1 assessed as decrease in E-cadherin protein level at 10 uM incubated for 4 days by immunoblot analysis; format: cell-based; details: time 4.0 day
Method in brief: (§2)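 SCC25 cells stably overexpressing Flag-tagged Twist1 were treated with or without 10 μM inhibitor for 4 days, then immunoblotted for Twist1, N-cadherin and E-cadherin.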

[18] = biological target: Protein arginine N-methyltransferase 5 (Homo sapiens) (UniProt O14744); assay: Inhibition of PRMT5 in human SCC-25 cells over expressing Twist1 assessed as increase in N-cadherin protein level at 10 uM incubated for 4 days by immunoblot analysis; format: cell-based; details: time 4.0 day; method in brief: as §2
HSC-6 [19] = assay: Antimigratory activity against human HSC-6 cells assessed as reduction in cell migration at 10 uM for 4 days by transwell assay; format: functional, cell-based; details: time 4.0 day
Method in brief: (§3)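 Transwell migration and invasion with 8-μm pore inserts. HSC6 or SCC25 cells, including lines stably overexpressing Flag-Twist1, treated at 10 μM for 4 days. Mean ± SD of three independent experiments, one-way ANOVA.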

HSC-6 [20] = assay: Anti-invasive activity against human HSC-6 cells assessed as reduction in cell invasion at 10 uM for 4 days by transwell assay; format: functional, cell-based; details: time 4.0 day; method in brief: as §3
[21] = biological target: Protein arginine N-methyltransferase 5 (Homo sapiens) (UniProt O14744); assay: Inhibition of PRMT5 in human SCC-25 cells assessed as reduction in H3R2me2 protein expression at 10 uM incubated for 4 days by western blot analysis; format: cell-based; details: time 4.0 day
[22] = biological target: Protein arginine N-methyltransferase 5 (Homo sapiens) (UniProt O14744); assay: Inhibition of PRMT5 in human HSC-6 cells assessed as reduction in H4R3me2 protein expression at 10 uM incubated for 4 days by western blot analysis; format: cell-based; details: time 4.0 day
[23] = biological target: Protein arginine N-methyltransferase 5 (Homo sapiens) (UniProt O14744); assay: Inhibition of PRMT5 in human HSC-6 cells assessed as reduction in H3R8me2 protein expression at 10 uM incubated for 4 days by western blot analysis; format: cell-based; details: time 4.0 day
HSC-6 [24] = assay: Antitumor activity against human HSC-6 cells xenografted in BALB/c nude mouse assessed as reduction in tumor volume at 15 to 30 mg/kg; details: dose 15-30 mg/kg
[25] = biological target: Protein arginine N-methyltransferase 5 (Homo sapiens) (UniProt O14744); assay: Inhibition of PRMT5 in human SCC-25 cells assessed as increase in E-cadherin protein expression level at 10 uM incubated for 4 days by western blot analysis; details: time 4.0 day

Protein arginine N-methyltransferase 5 (Homo sapiens), sequence (O14744 whole entry): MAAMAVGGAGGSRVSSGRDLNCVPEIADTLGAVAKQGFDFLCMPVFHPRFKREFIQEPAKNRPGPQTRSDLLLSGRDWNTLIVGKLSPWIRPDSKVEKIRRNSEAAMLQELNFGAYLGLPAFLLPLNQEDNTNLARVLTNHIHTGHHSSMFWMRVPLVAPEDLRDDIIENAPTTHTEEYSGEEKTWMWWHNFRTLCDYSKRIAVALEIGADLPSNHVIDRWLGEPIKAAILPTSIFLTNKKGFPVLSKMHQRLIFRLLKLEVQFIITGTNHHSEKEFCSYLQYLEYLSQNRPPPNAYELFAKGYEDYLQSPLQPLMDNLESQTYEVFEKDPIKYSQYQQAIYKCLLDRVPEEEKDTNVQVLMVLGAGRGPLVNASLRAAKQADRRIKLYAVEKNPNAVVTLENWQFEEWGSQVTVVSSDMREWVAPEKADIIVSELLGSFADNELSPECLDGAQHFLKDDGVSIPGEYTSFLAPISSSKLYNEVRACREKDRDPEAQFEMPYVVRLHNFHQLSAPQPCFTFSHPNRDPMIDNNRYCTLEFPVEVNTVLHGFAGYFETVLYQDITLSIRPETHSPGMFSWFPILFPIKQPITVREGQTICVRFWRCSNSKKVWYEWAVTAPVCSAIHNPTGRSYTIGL

O=C(NC[C@H](O)CN1CCc2ccccc2C1)c1cc(NC2COC2)ncn1
active: Activity (HSC-6 [5]) | Activity (SCC-25 [6]) | Activity (SCC-25 [7]) | Activity (SCC-25 [8]) | Activity (Rattus norvegicus [9]) | Activity (HSC-6 [10]) | Activity (HSC-6 [11]) | inhibition [13] | inhibition [14] | Activity (Rattus norvegicus [15]) | Activity (HSC-6 [19]) | Activity (HSC-6 [20]) | inhibition [21] | inhibition [22] | inhibition [23] | Activity (HSC-6 [24]) | inhibition [25]
Non-Toxic: Activity [1] | Activity [2] | Activity [3] | Activity [4] | Activity [12]
inactive: inhibition [16] | inhibition [17] | inhibition [18]
